Experimental findings from ChEMBL document CHEMBL2157930, “Synthesis and structure-activity relationship of berberine analogues in LDLR up-regulation and AMPK activation” (2012) are described below.

Active and inactive are the calls of the source.

One experiment deals with HepG2. Description: Increase in AMPKalpha phosphorylation in human HepG2 cells at 10 uM after 4 hrs by Western blot analysis relative to untreated control. The format is cell-based.
Conditions: not given
The essentials: (§1)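 HepG2 cells in MEM with 10% FBS and antibiotics, 37 °C, 5% CO2, plated the day before to about 70% confluence. Treated with vehicle or compound at 10 uM for 4 h. Whole-cell lysates were run on SDS-PAGE and Western blotted for Thr172-phospho-AMPKa and total AMPKa. Bands were scanned and p-AMPKa was expressed as a percentage of total AMPKa. Mean ± SEM of 3 experiments.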
(In western blotting, separated proteins are transferred to a membrane and probed.)
On to `COc1ccc2cc3[n+](cc2c1O)CCc1cc2c(cc1-3)OCO2`, for which the result was Active.

Take `COc1cc2cc3[n+](cc2cc1OC)CCc1cc2c(cc1-3)OCO2.[Cl-]` [PSEUDOBERBERINE]: the outcome was Active.

Turning to `COc1ccc2cc3[n+](cc2c1OC)CCc1cc2c(cc1-3)OCO2.[Cl-]` [BERBERINE CHLORIDE], the outcome was Active.

`COc1ccc2cc3n(cc-2c1=O)CCc1cc2c(cc1-3)OCO2`: the result was Active.

The subject of a further experiment is L6. Description: Induction of AMPKalpha phosphorylation in rat L6 cells. The format is cell-based.
Conditions: not given
Regarding `COc1cc2cc3[n+](cc2cc1OC)CCc1cc2c(cc1-3)OCO2.[Cl-]` [PSEUDOBERBERINE], the outcome was Active.

For another experiment, the system named is HepG2. Description: Up regulation of LDLR expression in human HepG2 cells at 10 uM after 12 hrs by RT-PCR relative to untreated control.
Conditions: not given
The format is functional. The essentials:
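HepG2 cells (MEM, 10% FBS, about 70% confluent) treated at 10 uM for 12 h. LDLR mRNA measured by real-time RT-PCR, reverse transcription 42 °C for 15 min. Normalized to β-actin by the comparative threshold cycle method and expressed as fold of untreated control (set to 1). Mean ± SEM of 3 separate experiments.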
On to `COc1ccc2cc3[n+](cc2c1Cl)CCc1cc2c(cc1-3)OCO2.[Cl-]`, for which the “fold change (FC)” value is 1.12.

As to `COc1cc(Br)c2cc3[n+](cc2c1O)CCc1cc2c(cc1-3)OCO2.[Cl-]`, the “fold change (FC)” value came to 0.94.

On to `CCOc1cc2c(cc1OC)-c1cc3cc(OC)c(OC)cc3c[n+]1CC2.[Cl-]`, for which the “fold change (FC)” value was found to be 1.04.

Take `CCOc1cc2cc3[n+](cc2cc1OC)CCc1cc2c(cc1-3)OCO2.[Cl-]`: the “fold change (FC)” value worked out at 0.91.

As to `COc1cc2cc3[n+](cc2cc1OC)CCc1cc2c(cc1-3)OCO2.[Cl-]` [PSEUDOBERBERINE], the “fold change (FC)” value was found to be 3.23.

As to `CCOc1cc2c(cc1OC)CC[n+]1cc3c(OC)c(OC)ccc3cc1-2.[Cl-]`, the “fold change (FC)” value worked out at 1.

Take `COc1cc2c(c(OC)c1OC)-c1cc3ccc(OC)c(OC)c3c[n+]1CC2.[Cl-]`: the “fold change (FC)” value is recorded as 0.88.

On to `COc1cc2cc3[n+](cc2c(Cl)c1OC)CCc1cc2c(cc1-3)OCO2.[Cl-]`, for which the “fold change (FC)” value is on record as 0.92.

Consider `COc1ccc2cc3[n+](cc2c1F)CCc1cc2c(cc1-3)OCO2.[Cl-]`, for which the “fold change (FC)” value came to 1.

With `COc1ccc2cc3[n+](cc2c1OC)CCc1cc2c(cc1-3)OCO2.[Cl-]` [BERBERINE CHLORIDE], the “fold change (FC)” value is recorded as 2.35.

Regarding `COc1cc2cc3[n+](cc2cc1OC)CCc1c-3ccc(OC)c1OC.[Cl-]`, the “fold change (FC)” value is on record as 0.92.

Turning to `[Cl-].c1c2c(cc3c1OCO3)-c1cc3cc4c(cc3c[n+]1CC2)OCCO4`, the “fold change (FC)” value is given as 0.96.

Regarding `COc1cc2c(cc1O)-c1cc3ccc(OC)c(OC)c3c[n+]1CC2.[Cl-]` [COLUMBAMINE CHLORIDE], the “fold change (FC)” value was 1.15.

As for `COc1ccc2c(c1OC)CC[n+]1cc3c(OC)c(OC)ccc3cc1-2.[Cl-]`, the “fold change (FC)” value came to 0.89.

Consider `CCOc1cc2c(cc1OC)CC[n+]1cc3cc(OC)c(OC)cc3cc1-2.[Cl-]`, for which the “fold change (FC)” value is given as 0.96.

With `CCOc1cc2c(cc1OC)-c1cc3ccc(OC)c(OC)c3c[n+]1CC2.[Cl-]`, the “fold change (FC)” value amounted to 1.02.

The next experiment has as its system HepG2. Description: Induction of AMPKalpha phosphorylation in human HepG2 cells after 4 hrs by Western blot analysis relative to untreated control. The format is cell-based.
Conditions: not given
The essentials: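 HepG2 cultured as above, about 70% confluent, then exposed to a range of concentrations for 4 h. Western blot for Thr172-phospho-AMPKa and total AMPKa, densitometry, p-AMPKa as a percentage of total, relative to untreated cells. Mean ± SEM of 3 experiments.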
As for `COc1cc2cc3[n+](cc2cc1OC)CCc1cc2c(cc1-3)OCO2.[Cl-]` [PSEUDOBERBERINE], the Activity entry is “Dose-dependent effect”.

In another experiment the test system is HepG2. Description: Increase in AMPKalpha phosphorylation in human HepG2 cells at 10 uM after 4 hrs by Western blot analysis relative to untreated control relative to total AMPKalpha level. The format is cell-based.
Conditions: not given
The essentials: as §1
On to `COc1cc2cc3[n+](cc2cc1OC)CCc1cc2c(cc1-3)OCO2.[Cl-]` [PSEUDOBERBERINE], for which the fold change (FC) was found to be 2.6.

For the molecule `COc1ccc2cc3[n+](cc2c1OC)CCc1cc2c(cc1-3)OCO2.[Cl-]` [BERBERINE CHLORIDE], the fold change (FC) is less than 3.2.

In a further experiment the test system is HepG2. Description: Induction of AMPKalpha phosphorylation in human HepG2 cells at 10 uM by Western blot analysis relative to untreated control. The format is cell-based. The conditions noted are these: TDE = time-dependent effect. The essentials: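 Time course in HepG2: cells given 10 uM for different time intervals. Western blot for Thr172-phospho-AMPKa and total AMPKa, bands quantified, p-AMPKa as a percentage of total, compared with untreated cells. Mean ± SEM of 3 repeats.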
As to `COc1cc2cc3[n+](cc2cc1OC)CCc1cc2c(cc1-3)OCO2.[Cl-]` [PSEUDOBERBERINE], the Activity result is “tde”.

A further experiment relates to HepG2. Description: Increase in total AMPKalpha level in human HepG2 cells at 10 uM after 4 hrs by Western blot analysis relative to untreated control. The format is functional, cell-based.
Conditions: not given
The essentials:
as §1
On to `COc1cc2cc3[n+](cc2cc1OC)CCc1cc2c(cc1-3)OCO2.[Cl-]` [PSEUDOBERBERINE], for which the result was Active.

With `COc1ccc2cc3[n+](cc2c1OC)CCc1cc2c(cc1-3)OCO2.[Cl-]` [BERBERINE CHLORIDE], the result was Active.
